Results on three compounds are retold here after ChEMBL document CHEMBL1143600, “Synthesis and pharmacology of ethylphenidate enantiomers: the human transesterification metabolite of methylphenidate and ethanol” (J Med Chem, 2005).

Experiment [1] concerns the target T1, Sodium-dependent dopamine transporter (Homo sapiens, UniProt Q01959). In words: Inhibition of [3H]dopamine uptake in HEK293 cells expressing human dopamine transporter. It is filed as functional, cell-based. In a few lines:
(§1)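 HEK293 cells expressing the human transporter were grown to confluence, triturated in Krebs-HEPES and preincubated 10 min with compound (six concentrations). Uptake was started with [3H]serotonin or [3H]dopamine at 20 nM final and stopped after 10 min by filtration over PEI-presoaked GF/C filters. Nonspecific uptake: 5 µM imipramine (SERT) or 5 µM mazindol (DAT). IC50 from triplicate curves, 2–3 independent determinations.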

The target of experiment [2] is T2, Sodium-dependent serotonin transporter (Homo sapiens, UniProt P31645). The experiment in a line: Displacement of [125I]RTI-55 from human Serotonin transporter expressed in HEK293 cells. The experiment is classed as cell-based. In short, it runs like this:
(§2)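 Membranes from HEK293 cells expressing the human transporter (grown to 80% confluence, lysed in 2 mM HEPES/1 mM EDTA, spun at 30000g). 10–15 µg protein was preincubated 10 min with compound in Krebs-HEPES pH 7.4 containing pargyline, tropolone, glucose and ascorbate. Nonspecific binding: 5 µM mazindol (DAT) or 5 µM imipramine (SERT). IC50 converted to Ki by Cheng-Prusoff.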

Experiment [3] deals with T2, Sodium-dependent serotonin transporter. The experiment in a line: Inhibition of [3H]5-HT uptake in HEK293 cells expressing human serotonin transporter. The experiment is classed as functional, cell-based. In short, it runs like this:
as §1

Experiment [4] deals with T3, Sodium-dependent noradrenaline transporter (Homo sapiens, UniProt P23975). In words: Displacement of [125I]RTI-55 from human Norepinephrine transporter expressed in HEK293 cells. The experiment is classed as cell-based. In general terms: In a radioligand displacement assay an active substance lowers the binding of a labelled ligand.
T3 sequence (P23975 whole entry): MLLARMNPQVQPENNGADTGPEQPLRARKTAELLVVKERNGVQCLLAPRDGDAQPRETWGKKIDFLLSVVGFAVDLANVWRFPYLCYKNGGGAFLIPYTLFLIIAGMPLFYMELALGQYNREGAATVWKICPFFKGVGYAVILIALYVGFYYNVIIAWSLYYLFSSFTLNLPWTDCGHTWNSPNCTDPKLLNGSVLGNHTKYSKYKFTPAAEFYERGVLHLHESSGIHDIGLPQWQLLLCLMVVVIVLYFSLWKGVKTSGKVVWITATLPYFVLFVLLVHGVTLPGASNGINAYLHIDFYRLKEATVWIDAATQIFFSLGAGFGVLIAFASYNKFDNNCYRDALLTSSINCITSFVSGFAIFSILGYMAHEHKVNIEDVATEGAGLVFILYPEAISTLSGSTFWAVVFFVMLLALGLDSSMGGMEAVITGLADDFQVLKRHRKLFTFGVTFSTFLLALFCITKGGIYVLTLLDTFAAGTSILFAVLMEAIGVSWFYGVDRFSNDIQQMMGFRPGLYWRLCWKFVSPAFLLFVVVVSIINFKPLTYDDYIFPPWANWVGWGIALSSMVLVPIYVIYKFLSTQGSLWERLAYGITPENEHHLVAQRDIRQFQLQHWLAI
Experiment [5] deals with T1, Sodium-dependent dopamine transporter. In words: Displacement of [125I]-RTI-55 from Dopamine transporter expressed in HEK293 cells. It is filed as cell-based. In a few lines: as §2
Experiment [6] deals with T3, Sodium-dependent noradrenaline transporter. The experiment in a line: Inhibition of [3H]norepinephrine uptake in HEK293 cells expressing human norepinephrine transporter. It is filed as functional, cell-based.

Counter-ions that a name gives are not always drawn.

T2 sequence (P31645 whole entry): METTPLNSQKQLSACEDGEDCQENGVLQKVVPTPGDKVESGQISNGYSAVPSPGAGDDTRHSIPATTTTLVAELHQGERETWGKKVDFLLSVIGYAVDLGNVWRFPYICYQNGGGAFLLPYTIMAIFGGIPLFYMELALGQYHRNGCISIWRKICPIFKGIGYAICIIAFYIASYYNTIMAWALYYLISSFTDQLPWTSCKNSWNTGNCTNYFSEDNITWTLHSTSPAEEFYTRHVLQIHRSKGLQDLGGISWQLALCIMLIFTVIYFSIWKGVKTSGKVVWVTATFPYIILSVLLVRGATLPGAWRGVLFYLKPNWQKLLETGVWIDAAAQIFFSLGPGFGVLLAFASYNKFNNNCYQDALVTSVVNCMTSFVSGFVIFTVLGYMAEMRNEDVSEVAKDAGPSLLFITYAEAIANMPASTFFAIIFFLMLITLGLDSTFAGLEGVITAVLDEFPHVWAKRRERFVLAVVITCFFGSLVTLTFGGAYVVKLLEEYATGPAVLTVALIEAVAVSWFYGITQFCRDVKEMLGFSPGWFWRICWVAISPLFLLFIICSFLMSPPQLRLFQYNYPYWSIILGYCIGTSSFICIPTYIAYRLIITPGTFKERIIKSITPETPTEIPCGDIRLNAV
T1 sequence (Q01959 whole entry): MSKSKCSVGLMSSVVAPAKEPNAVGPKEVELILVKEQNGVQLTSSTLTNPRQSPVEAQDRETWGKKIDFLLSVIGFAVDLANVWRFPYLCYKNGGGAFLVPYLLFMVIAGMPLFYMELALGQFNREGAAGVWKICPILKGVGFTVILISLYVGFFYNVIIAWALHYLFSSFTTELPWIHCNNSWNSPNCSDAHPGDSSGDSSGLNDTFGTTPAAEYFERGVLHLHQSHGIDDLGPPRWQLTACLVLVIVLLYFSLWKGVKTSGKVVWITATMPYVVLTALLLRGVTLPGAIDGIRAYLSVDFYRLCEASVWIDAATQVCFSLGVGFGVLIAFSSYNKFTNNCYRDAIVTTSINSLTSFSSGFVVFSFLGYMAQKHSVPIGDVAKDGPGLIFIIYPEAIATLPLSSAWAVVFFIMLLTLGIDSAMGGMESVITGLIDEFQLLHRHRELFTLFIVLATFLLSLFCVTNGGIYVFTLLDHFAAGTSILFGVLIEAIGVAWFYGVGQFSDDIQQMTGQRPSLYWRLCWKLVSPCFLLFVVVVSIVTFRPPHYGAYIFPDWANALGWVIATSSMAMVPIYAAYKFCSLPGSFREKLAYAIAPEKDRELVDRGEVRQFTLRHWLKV

A word on the IC50: it is the concentration that gives 50% inhibition. Lower therefore signals inhibition by little substance. For `CCOC(=O)[C@@H](c1ccccc1)[C@@H]1CCCCN1` (stereo in doubt; (-)-2), the IC50 in experiment [1] was 1730 nM; in experiment [2] it was above 9500 nM; in experiment [3] it was above 10000 nM; in experiment [4] it was above 10000 nM; in experiment [5] it was 2700 nM; in experiment [6] it was above 10000 nM.

`COC(=O)C(c1ccccc1)C1CCCCN1` (racemic) [METHYLPHENIDATE HYDROCHLORIDE]: the results for the IC50 in experiment [2], in experiment [4] and in experiment [6] were above 10000 nM, 788 nM and 51 nM, respectively.

`CCOC(=O)C(c1ccccc1)C1CCCCN1` (racemic): the IC50 in experiment [1] is 95 nM; in experiment [2], 7540 nM; in experiment [3] it was above 10000 nM; in experiment [4], above 7200 nM; in experiment [5], 319 nM; in experiment [6], 480 nM.
